An excerpt weighted towards active compounds, which were near 4.9% of everything screened.
STAT3 inh-1: STAT3 signaling inhibition | U3A cells, IL-6 STAT3-luciferase reporter, luminescence; host cell line lacks STAT1 | inhibition, % at 5.5 µM | 190,000 compounds, 0.89% hits | AID 862;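 active means inhibition above the mean inhibition across all screened compounds plus 3 SD, cut at about 44% in these data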
STAT1 activator: increases IFN-gamma driven STAT1 reporter signal; activation (% of control), % at 5.5 µM; NIH 3T3 STAT1-luciferase reporter, luminescence; 100% = IFN-gamma alone, no compound; 200,000 compounds, 2.6% hits;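 active means activation above the screen-wide mean activation plus 3 SD, cut at about 130% in these data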
NF-kB neuron act: NF-kB expression increase, human neuronal cells; NF-kB reporter expression; active compounds read high; fold change at 12.5 µM; 190,000 compounds, 1.6% hits; in the data active means fold change above about 3.3
APP 5'UTR act: APP 5'UTR luciferase reporter activation; SH-SY5Y APP 5'UTR luciferase reporter, luminescence; zero percent = DMSO vehicle wells; activation, % at 2 µM; 190,000 compounds, 1% hits;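 active means activation above a set limit, based on mean plus 3 SD of controls, cut at about 140% in these data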
STAT1 blocker: STAT1 signaling inhibition. inhibition, % at 5.5 µM. NIH 3T3 STAT1-luciferase reporter, IFN-gamma, luminescence. 200,000 compounds, 0.35% hits. AID 920;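 active means inhibition above a set limit, the mean inhibition across all tested compounds plus 3 SD, cut at about 34% in these data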
STAT3 activator: STAT3 signaling activation; 190,000 compounds, 0.91% hits; activation (% of control), % at 5.6 µM; U3A cells, IL-6 STAT3-luciferase reporter, luminescence; 100% = signal with IL-6 EC80 alone;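 active means activation above the screen-wide mean of compound activation plus 3 SD, cut at about 130% in these data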
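system = STAT3-luciferase reporter U3A cells | reagent = IL-6 stimulus at 33 ng/mL final | timing = 1 h compound pre-exposure, 6 h IL-6 stimulation, 37 °C | measured by = luminescence | evaluation = % activation versus median of IL-6-stimulated wells | control set = IL-6-only wells as 100% reference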
STAT3 inh-2: STAT3 inhibition, confirmation assay. shares compounds with STAT3 inh-1. 1,200 compounds, 45% hits. inhibition, % at 5.7 µM. U3A cells, IL-6 STAT3 luciferase reporter, luminescence; cell line lacks STAT1. AID 1265;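 active means inhibition above the hit cutoff computed for the primary STAT3 screen, cut at about 44% in these data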
NFkB inh 2: inhibits NF-kappaB, counter-screen to STAT3 inhibitors | shares compounds with STAT3 inh-1 | HEK293T NF-kB luciferase reporter, TNF-alpha induced | inhibition, % at 5.7 µM | 1,200 compounds, 36% hits;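 active means inhibition above the mean of solvent-only control wells plus 3 SD, cutoff set per campaign, cut at about 13% in these data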
STAT1 inh STAT3c: STAT1 inhibition in STAT3 inhibitor counter-screen | shares compounds with STAT3 inh-1 | NIH 3T3 STAT1-luciferase reporter, IFN-gamma induced, luminescence | inhibition, % at 5.7 µM | 1,200 compounds, 27% hits | AID 1317;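 active means inhibition above the mean plus 3 SD of solvent-only control wells, limit set per screening run, cut at about 16% in these data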
Of the large screens only hits and unclear results are named; the others gave an inactive call (follow-up assays come after a bar, where shown).

CCn1cc(C(=O)N2CCN(c3ccc(OC)cc3)CC2)c(=O)c2cc(S(=O)(=O)N3CCCCC3)ccc21	none
CN1/C(=C\C(=O)C[n+]2ccc(C(=O)c3ccccc3)cc2)C(C)(C)c2ccccc21	STAT3 inh-1 56.1 | STAT3 inh-2 61.4 | NFkB inh 2 inactive | STAT1 inh STAT3c inactive
COc1ccc(CCNc2c(C)c(C)nc3ncnn23)cc1	STAT3 inh-1 82 | STAT3 inh-2 85 | NFkB inh 2 32 | STAT1 inh STAT3c 26
COc1ccc(C(=O)/C=C/Nc2cccc(O)c2)cc1	STAT3 inh-1 93, NF-kB neuron act 14, APP 5'UTR act 195 | STAT3 inh-2 80 | NFkB inh 2 16 | STAT1 inh STAT3c inactive
CSc1nsc(SCC(=O)Nc2nc3ccccc3s2)n1	none
O=C(Nc1ccc(Br)cc1)c1ccc(N2C(=O)C3CC=C(Cl)CC3C2=O)cc1 (stereo not drawn)	STAT3 inh-1 47 | STAT3 inh-2 inactive | NFkB inh 2 inactive | STAT1 inh STAT3c inactive
CC(=O)Nc1cccc(N=NN2CCCCC2)c1	none
N#Cc1ccc(-c2cn(-c3ccccc3)c3[n+]2CCCS3)cc1	none
Cc1cc(C)n(CCNC(=O)CC2C(=O)NCCN2Cc2ccccc2C(F)(F)F)n1 (stereo not drawn)	none (no result: NF-kB neuron act)
CCOC(=O)c1cnc2c(N=Nc3cccc(Cl)c3)c(N)nn2c1N	none
Cc1ccc(-c2cnc3c(Cl)c(C)nn3c2)cc1	STAT3 inh-1 82, NF-kB neuron act 6.5, APP 5'UTR act 244 | STAT3 inh-2 inactive | NFkB inh 2 22 | STAT1 inh STAT3c inactive
CCCCOc1ncnc2c1[nH]c1ccc(F)cc12	STAT3 inh-1 83 | STAT3 inh-2 74 | NFkB inh 2 19 | STAT1 inh STAT3c 32
O=C1OCCC1Sc1nc2ccccc2s1 (stereo not drawn)	none
COc1ccc(C(=O)Nc2cccc(C)c2)cc1	STAT3 inh-1 44, STAT1 activator 138, NF-kB neuron act 6, APP 5'UTR act 142 | STAT3 inh-2 inactive | NFkB inh 2 inactive | STAT1 inh STAT3c inactive
CC(=O)c1c(C)[nH]c(C(=O)OCC(=O)Nc2ccc(Cl)cc2[N+](=O)[O-])c1C	STAT3 inh-1 57 | STAT3 inh-2 73 | NFkB inh 2 28 | STAT1 inh STAT3c 28
CCOC(=O)NC(=O)COC(=O)CCCSc1nc2ccccc2s1	none
Cc1ccsc1C(=O)Nc1ccc2c(c1)OCCO2	STAT3 inh-1 55, NF-kB neuron act 6.2 | STAT3 inh-2 inactive | NFkB inh 2 inactive | STAT1 inh STAT3c inactive
O=C(Cc1ccccc1)Nc1scc(-c2ccccc2)c1C(=O)N1CCOCC1	none
COc1cccc(CN(C)C(=O)c2cc(COc3ccc4ncccc4c3)on2)c1	STAT3 inh-1 74, STAT1 blocker 35 | STAT3 inh-2 64 | NFkB inh 2 18 | STAT1 inh STAT3c 19
CC(=O)Nc1ccc(/C=N/Nc2nc3ccccc3[nH]2)cc1	none
Cc1ccc(-c2cnc3cc(C)nn3c2)cc1	STAT3 inh-1 69, NF-kB neuron act 5.7, APP 5'UTR act 147 | STAT3 inh-2 inactive | NFkB inh 2 inactive | STAT1 inh STAT3c inactive
Cc1cccc(OCc2nnc(SCC(=O)N3CC(=O)Nc4ccccc43)o2)c1	none (no result: NF-kB neuron act)
COc1ccc(NC(=O)Cn2cnc3sc(C)c(S(=O)(=O)N4CCOCC4)c3c2=O)c(OC)c1	none
Cc1cccc(NC(=O)c2onc3c2CCCC3)n1	STAT3 inh-1 71, APP 5'UTR act 158 | STAT3 inh-2 55 | NFkB inh 2 18 | STAT1 inh STAT3c inactive
Cc1cc(C)c(-n2nnnc2SC(C)C)c(C)c1	none
O=C(CSc1nnnn1C1CC2CCC1C2)Nc1ccnc2ccccc12 (stereo not drawn)	STAT3 inh-1 81.3 | STAT3 inh-2 88.8 | NFkB inh 2 42.0 | STAT1 inh STAT3c 32.5
COCCNc1c(-c2ccc(OC)c(OC)c2)nc2ccc(Cl)cn12	none
Cc1ccc(-c2cn(-c3ccccc3)c3[n+]2CCCS3)cc1	STAT3 inh-1 57 | STAT3 inh-2 50 | NFkB inh 2 inactive | STAT1 inh STAT3c 28

Bioassay records from PubChem.
